Test results reported in ChEMBL document CHEMBL2407075, “Sulphonamido-quinoxalines: search for anticancer agent” (Eur J Med Chem, 2013).

Experiments:
Assay type in all cases: functional
OVCAR-5 = assay: Growth inhibition of human OVCAR5 cells assessed as cell growth at 10^-8 M after 48 hrs by sulforhodamine B assay; settings: OVCAR-5, 48 h, read-out: Activity
[1] = Growth inhibition of human NCI-ADR-RES cells assessed as cell growth at 10^-7 M after 48 hrs by sulforhodamine B assay; settings: read-out: Activity
KM12 [2] = assay: Growth inhibition of human KM12 cells assessed as cell growth at 10^-5 M after 48 hrs by sulforhodamine B assay; settings: KM12, 48 h, read-out: Activity
SK-MEL-5 = assay: Growth inhibition of human SK-MEL-5 cells assessed as cell growth at 10^-5 M after 48 hrs by sulforhodamine B assay; settings: SK-MEL-5, 48 h, read-out: Activity
UACC-62 = assay: Growth inhibition of human UACC62 cells assessed as cell growth at 10^-4 M after 48 hrs by sulforhodamine B assay; settings: UACC-62, 48 h, read-out: Activity
BT-549 [3] = assay: Growth inhibition of human BT549 cells assessed as cell growth at 10^-6 M after 48 hrs by sulforhodamine B assay; settings: BT-549, 48 h, read-out: Activity
Method in brief: (§1)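 Five-dose NCI-60 run (0.01, 0.1, 1, 10 and 100 µM, as 10-fold dilutions from a DMSO stock made at 400× the top final level). Cells were grown in RPMI 1640 with 5% FBS and 2 mM glutamine and plated for 24 h. They were then exposed for 48 h at 37 °C and 5% CO2. TCA fixation was followed by SRB staining with A515 read-out. Percent growth was taken relative to time-zero and control plates.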

SK-OV-3 [4] = assay: Growth inhibition of human SKOV3 cells assessed as cell growth at 10^-6 M after 48 hrs by sulforhodamine B assay; settings: SK-OV-3, 48 h, read-out: Activity
KM12 [5] = assay: Growth inhibition of human KM12 cells after 48 hrs by sulforhodamine B assay; settings: KM12, 48 h; for CC50: read-out: LC50 (the source's name)
Method in brief: (§2)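 Adherent cells in RPMI 1640 with 5% FBS and 2 mM L-glutamine were plated at 5000–40,000 cells/well and grown 24 h. Five concentrations (0.01–100 µM, DMSO stock) were added for 48 h at 37 °C. Cells were fixed with cold TCA (10% final) and stained with SRB, read at 515 nm. GI50 came from log concentration–growth curves against time-zero and control plates.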

HOP-62 = assay: Growth inhibition of human HOP62 cells assessed as cell growth at 10^-4 M after 48 hrs by sulforhodamine B assay; settings: HOP-62, 48 h, read-out: Activity
Method in brief: (§3)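 Five-dose screen at NCI. Cells in RPMI 1640 with 5% FBS and 2 mM L-glutamine, seeded at 5000–40,000 cells/well and grown 24 h at 37 °C, 5% CO2 before dosing, with time-zero plates TCA-fixed. Drug diluted from DMSO stock to 0.01, 0.1, 1, 10 and 100 µM final, 48 h. Cells fixed with cold TCA (10% final), stained with 0.4% SRB and read at 515 nm. Percent growth from Tz, control and test absorbances; GI50, TGI and LC50 from dose-response curves.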

SF-268 = assay: Growth inhibition of human SF268 cells assessed as cell growth at 10^-4 M after 48 hrs by sulforhodamine B assay; settings: SF-268, 48 h, read-out: Activity
IGROV-1 = assay: Growth inhibition of human IGROV1 cells assessed as cell growth at 10^-5 M after 48 hrs by sulforhodamine B assay; settings: IGROV-1, 48 h, read-out: Activity; method in brief: as §3
DU-145 = assay: Growth inhibition of human DU145 cells assessed as cell growth at 10^-7 M after 48 hrs by sulforhodamine B assay; settings: DU-145, 48 h, read-out: Activity; method in brief: as §1
TK-10 = assay: Growth inhibition of human TK10 cells assessed as cell growth at 10^-8 M after 48 hrs by sulforhodamine B assay; settings: TK-10, 48 h, read-out: Activity
MDA-MB-435 = assay: Growth inhibition of human MDA-MB-435 cells assessed as cell growth at 10^-7 M after 48 hrs by sulforhodamine B assay; settings: MDA-MB-435, 48 h, read-out: Activity
COLO 205 = assay: Growth inhibition of human COLO205 cells assessed as cell growth at 10^-7 M after 48 hrs by sulforhodamine B assay; settings: COLO 205, 48 h, read-out: Activity; method in brief: as §1
OVCAR-3 = assay: Growth inhibition of human OVCAR3 cells assessed as cell growth at 10^-7 M after 48 hrs by sulforhodamine B assay; settings: OVCAR-3, 48 h, read-out: Activity
Malme-3M = assay: Growth inhibition of human MALME-3M cells assessed as cell growth at 10^-7 M after 48 hrs by sulforhodamine B assay; settings: read-out: Activity
LOX IMVI = assay: Growth inhibition of human LOXIMVI cells assessed as cell growth at 10^-7 M after 48 hrs by sulforhodamine B assay; settings: read-out: Activity
BT-549 [6] = assay: Growth inhibition of human BT549 cells assessed as cell growth at 10^-4 M after 48 hrs by sulforhodamine B assay; settings: BT-549, 48 h, read-out: Activity; method in brief: as §1
UO-31 = assay: Growth inhibition of human UO31 cells after 48 hrs by sulforhodamine B assay; settings: UO-31, 48 h; for CC50: read-out: LC50 (the source's name)
Method in brief: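 NCI-60 screen. Cells grown in RPMI 1640 with 5% FBS and 2 mM L-glutamine, plated at 5000–40,000 cells/well and preincubated 24 h at 37 °C, 5% CO2. A time-zero plate is TCA-fixed at drug addition. DMSO stocks diluted in medium; five concentrations (0.01, 0.1, 1, 10, 100 µM). Exposure 48 h, then cold TCA fixation and 0.4% SRB staining, absorbance at 515 nm. GI50 is taken from the growth-percentage curve relative to time zero and control.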

[7] = Growth inhibition of human Hs 578T cells after 48 hrs by sulforhodamine B assay; settings: for CC50: read-out: LC50 (the source's name); method in brief: as §2
SR = assay: Growth inhibition of human SR cells assessed as cell growth at 10^-4 M after 48 hrs by sulforhodamine B assay; settings: read-out: Activity
T47D = assay: Growth inhibition of human T47D cells assessed as cell growth at 10^-6 M after 48 hrs by sulforhodamine B assay; settings: read-out: Activity
SK-OV-3 [8] = assay: Growth inhibition of human SKOV3 cells after 48 hrs by sulforhodamine B assay; settings: SK-OV-3, 48 h; for CC50: read-out: LC50 (the source's name)
Method in brief: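 Five-dose NCI 60 screen at 0.01, 0.1, 1, 10 and 100 µM, 48 h exposure after 24 h preincubation, in RPMI 1640 with 5% FBS and 2 mM glutamine. Fixed with TCA (10% final for adherent cells, 16% for suspension cells), stained with SRB, A515 read. Percent growth uses time-zero (Tz), control and treated plates. GI50, TGI and LC50 are read from the dose-response curves.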

HT-29 = assay: Growth inhibition of human HT-29 cells assessed as cell growth at 10^-8 M after 48 hrs by sulforhodamine B assay; settings: HT-29, 48 h, read-out: Activity; method in brief: as §3

SMILES | growth at 0.01 µM (OVCAR-5) [%] | growth at 0.1 µM [1] [%] | growth at 10 µM (KM12 [2]) [%] | growth at 10 µM (SK-MEL-5) [%] | growth at 100 µM (UACC-62) [%] | growth at 1 µM (BT-549 [3]) [%] | growth at 1 µM (SK-OV-3 [4]) [%] | TGI (KM12 [5]) [µM] | CC50 (KM12 [5]) [µM] | growth at 100 µM (HOP-62) [%] | growth at 100 µM (SF-268) [%] | growth at 10 µM (IGROV-1) [%] | growth at 0.1 µM (DU-145) [%] | growth at 0.01 µM (TK-10) [%] | growth at 0.1 µM (MDA-MB-435) [%] | growth at 0.1 µM (COLO 205) [%] | growth at 0.1 µM (OVCAR-3) [%] | growth at 0.1 µM (Malme-3M) [%] | growth at 0.1 µM (LOX IMVI) [%] | growth at 100 µM (BT-549 [6]) [%] | also measured
O=S(=O)(Nc1ccccn1)c1ccc2nc(-c3ccccc3)c(-c3ccccc3)nc2c1 | 93 | 102 | 6 | -93 | 64 | 71 | 98 | > 100 | > 100 | 39 | 64 | 30 | 99 | 92 | 102 | 98 | 92 | 107 | 97 | 49 | CC50 (UO-31): > 100 µM; GI50 [7]: 1.56 µM; CC50 [7]: > 100 µM; growth at 100 µM (SR): 18%; growth at 1 µM (T47D): 54%; GI50 (SK-OV-3 [8]): 3.58 µM; TGI (SK-OV-3 [8]): > 100 µM; CC50 (SK-OV-3 [8]): > 100 µM; growth at 0.01 µM (HT-29): 102%
O=S(=O)(Nc1ccc(Cl)cc1)c1ccc2nc(-c3ccccc3)c(-c3ccccc3)nc2c1 | 95 | 102 | 5 | -99 | 62 | 78 | 105 | > 100 | > 100 | 44 | 76 | 24 | 99 | 90 | 92 | 101 | 97 | 99 | 99 | 61 | TGI (UO-31): > 100 µM; CC50 (UO-31): > 100 µM; TGI [7]: > 100 µM; CC50 [7]: > 100 µM; growth at 100 µM (SR): 50%; growth at 1 µM (T47D): 69%; TGI (SK-OV-3 [8]): > 100 µM; CC50 (SK-OV-3 [8]): > 100 µM; growth at 0.01 µM (HT-29): 100%
